Data on 21 compounds can be found in ChEMBL document CHEMBL1145070, “Potent, small-molecule inhibitors of human mast cell tryptase. Antiasthmatic action of a dipeptide-based transition-state analogue containing a benzothiazole ketone” (J Med Chem, 2003).

For assay [1], the target named is T1, Tryptase beta-1 (Homo sapiens, UniProt Q15661). The assay is described as follows: In vitro inhibition of human Tryptase beta.
Target sequence in this assay (Q15661 whole entry): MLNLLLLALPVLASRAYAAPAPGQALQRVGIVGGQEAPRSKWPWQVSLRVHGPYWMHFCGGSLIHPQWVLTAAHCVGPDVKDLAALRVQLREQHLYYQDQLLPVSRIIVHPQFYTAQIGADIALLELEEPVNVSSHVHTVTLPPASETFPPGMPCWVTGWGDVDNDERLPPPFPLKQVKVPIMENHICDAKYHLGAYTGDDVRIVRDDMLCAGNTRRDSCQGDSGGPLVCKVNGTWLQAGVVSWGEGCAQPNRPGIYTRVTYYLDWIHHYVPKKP
In assay [2] the test system is Cationic trypsin (Bos taurus). The assay is described as follows: Beta-Trypsin inhibitory activity of compound was determined; NA= not active (<10% inhibition at 100 uM).
Assay [3] concerns the target T1, Tryptase beta-1. Kind of assay: Inhibitory activity of compound was determined against human Tryptase beta; NA= not active (<10% inhibition at 100 uM). The essentials: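 β-Tryptase chromogenic assay, with absorbance read at 405 nm at 37 °C for 30 min after enzyme addition. […] Percent inhibition came from initial slopes versus the no-inhibitor control, fitted with a four-parameter logistic model.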
Target sequence in this assay (Q15661 31-275 limits assumed): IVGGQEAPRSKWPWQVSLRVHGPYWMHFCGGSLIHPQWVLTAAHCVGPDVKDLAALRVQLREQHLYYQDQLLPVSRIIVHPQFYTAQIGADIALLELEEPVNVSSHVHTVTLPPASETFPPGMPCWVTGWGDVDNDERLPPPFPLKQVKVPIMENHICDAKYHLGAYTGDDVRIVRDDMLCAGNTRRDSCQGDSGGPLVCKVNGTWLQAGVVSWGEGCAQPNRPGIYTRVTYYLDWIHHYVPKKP

Assay [4] is described as follows: Ratio of Ki value kallikrein to that of Ki value of tryptase.
Assay [5] relates to Cationic trypsin (Bos taurus). The assay is described as follows: Ratio of Ki value of bovine trypsin to that of Ki value of tryptase.
The nature of assay [6]: Ratio of Ki value plasmin to that of Ki value of tryptase.
In assay [7] the target is Thrombin & trypsin (Homo sapiens) (UniProt P00734+P07477+P07478+P35030). Kind of assay: Ratio of Ki value thrombin to that of Ki value of tryptase. The assay is classed as protein assay.
Assay [8] addresses T1, Tryptase beta-1. Kind of assay: Inhibitory activity of compound was determined against human Tryptase beta.
Target sequence in this assay (Q15661 whole entry): as the sequence (Q15661 whole entry) above

Molecules are shown by their SMILES. Active and inactive are the calls of the source. Where only a bound is given, the exact number is not on record here.

As usually defined, the Ki is a dissociation constant, usually derived from enzyme kinetics or from competition with a known ligand. The low end stands for tighter binding, the high end for weaker binding. With `CC(=O)N1CC=C[C@H]1C(=O)N[C@@H](CCCN=C(N)N)C(=O)c1nc2ccccc2s1`, the affinity in assay [1], expressed as Ki, was 38 nM.
Compound `CC(=O)N1C[C@H](O)C[C@H]1C(=O)N[C@@H](CCCNC(=N)N)C(=O)c1nc2ccccc2s1` (stereo in doubt; (2R) 6) displayed a Ki in assay [1] of 380 nM.
On to `N=C(N)NCCCCC(=O)c1nc2ccccc2s1`, for which the NA result in assay [2] and in assay [3] was “inactive” throughout.
Take `CC(=O)N1C[C@H](O)C[C@H]1C(=O)NC(CCCN)C(=O)c1nc2ccccc2s1` (some centres undefined): the Ki in assay [1] worked out at 90 nM. This counts as double-digit nanomolar.
`CC(=O)N[C@@H](CC(C)C)C(=O)N[C@@H](CCCN=C(N)N)C(=O)c1nc2ccccc2s1`: the Ki in assay [1] stood at 41 nM.
Consider `CCCC(NC(=O)[C@@H]1C[C@@H](O)CN1C(C)=O)C(=O)c1nc2ccccc2s1` (some centres undefined), for which the NA result in assay [2] and in assay [3] was “inactive” each time.
In assay [1], `CC(=O)N1CC(=O)C[C@H]1C(=O)N[C@@H](CCCN=C(N)N)C(=O)c1nc2ccccc2s1` came in with a Ki of 73 nM.
`CC(=O)NCC(=O)N[C@@H](CCCN=C(N)N)C(=O)c1nc2ccccc2s1` returned a Ki in assay [1] of 470 nM.
`N=C(N)NCCCC(NC(=O)C1CCCC1)C(=O)c1nc2ccccc2s1` (centres undefined) had a Ki in assay [1] of 88 nM.
As for `N=C(N)NCCC[C@H](NC(=O)c1ccc2ccccc2c1O)C(=O)N1CCCC1C(N)=O` (some centres undefined), the Selectivity was more than 3000 in assay [4], 0.5 in assay [5], more than 3000 in assay [6] and 1.3 in assay [7]. The affinity in assay [1] corresponds to a Ki of 330 nM.
The compound `COS(=O)(=O)N1CCC[C@H]1C(=O)N[C@@H](CCCN=C(N)N)C(=O)c1nc2ccccc2s1` registered a Ki in assay [1] of 33 nM.
The compound `CC(=O)N1C[C@H](O)C[C@H]1C(=O)N[C@@H](CCCNC(=N)N)C(=O)c1nc2ccccc2s1` returned a Ki in assay [1] of 22 nM.
Take `N=C(N)c1ccc2nc(Cc3nc4ccc(C(=N)N)cc4[nH]3)[nH]c2c1`: the Ki in assay [1] was found to be 140 nM.
As to `CC(=O)N1C[C@H](O)C[C@H]1C(=O)NC(CCCN=C(N)N)C(=O)c1nccs1` (some centres undefined), in assay [1], the Ki is 180 nM. The Ki values of the last two compounds are within 1.5-fold of each other.
Take `CC(=O)N1CCC[C@H]1C(=O)NC(CCCN=C(N)N)C(O)c1nc2ccccc2s1` (some centres undefined): the NA result in assay [2] and in assay [3] was “inactive” in each case.
For the compound `CC(=O)N1C[C@H](O)C[C@H]1C(=O)N[C@@H](CCCNC(=N)N)C(=O)c1nc2ccccc2s1` (stereo in doubt; (2S) 6), the affinity in assay [1], expressed as Ki, was 10 nM.
In assay [1], `CC(=O)N1CCC[C@H]1C(=O)N[C@@H](CCCN=C(N)N)C(=O)c1nc2ccccc2s1` yielded a Ki of 19 nM. This Ki lies about 1.9-fold higher than the previous one.
On to `CN[C@H](Cc1ccccc1)C(=O)N1CCC[C@H]1C(=O)N[C@@H](CCCN=C(N)N)C(=O)c1nc2ccccc2s1`, for which the Ki in assay [1] came out at 6.5 nM.
In the case of `CC(=O)N1CC[C@H]1C(=O)N[C@@H](CCCN=C(N)N)C(=O)c1nc2ccccc2s1`, the Ki in assay [1] stood at 20 nM. This Ki is about 3.1-fold higher than that of the compound before.
Usually IC50 stands for the midpoint of a concentration-inhibition curve. As for `CC(=O)N1CCC[C@@H]1C(=O)N[C@@H](CCCN=C(N)N)C(=O)c1nc2ccccc2s1`, the midpoint of inhibition in assay [8], the IC50, lay at 2 nM. In assay [1], affinity was put at a Ki of 14000 nM.
Regarding `N=C(N)NCCC[C@H](NC(=O)[C@@H]1CCCN1Cc1ccccc1)C(=O)c1nc2ccccc2s1`, affinity in assay [1] was put at a Ki of 250 nM.
